Data: ChEMBL document CHEMBL4765230, “Discovery of Orally Efficacious Phosphoinositide 3-Kinase δ Inhibitors with Improved Metabolic Stability” (J Med Chem, 2016)

Test system: not listed separately
Experiment: Selectivity index, ratio of IC50 for inhibition of human full length PI3K p110alpha/p85alpha to IC50 for inhibition of human full length PI3K p110delta/p85alpha
Conditions: not given

Structure (SMILES)	Ratio IC50
C[C@H](Nc1nc(N)nc(N)c1C#N)c1nc2cccc(Cl)c2c(=O)n1-c1cccnc1	1700
C[C@H](Nc1nc(N)nc(N)c1C#N)c1nc2cccc(F)c2c(=O)n1-c1cc(F)cc(F)c1	1900
C[C@H](Nc1nc(N)nc(N)c1C#N)c1nc2cccc(Cl)c2c(=O)n1-c1ccccc1	2200

Test system: not listed separately
Experiment: Chemical stability of the compound at pH 2 phosphate buffer assessed as time required for 90% hydrolytic degradation at 100 ug/ml and 40 degreeC by UPLC-UV analysis
Format: physicochemical
Conditions: in the assay text read “10% hydrolytic degradation” for “90% hydrolytic degradation”, dose 100 µg/ml
In short: (§1)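 Compound diluted from acetonitrile or DMSO stock to 100 μg/mL final in 50 mM phosphate buffer, pH 2 (or pH 7), ionic strength 0.15 M NaCl, 40 °C in autosampler. Timed injections analysed by reverse-phase UPLC-UV (220 nm); pseudo-first-order kobs from ln c vs time; t50 and t90 calculated.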

Structure (SMILES)	Time [h]
C[C@H](Nc1nc(N)nc(N)c1C#N)c1nc2cccc(Cl)c2c(=O)n1-c1cccnc1	0.2
Cc1ccncc1-n1c([C@H](C)Nc2nc(N)nc(N)c2C#N)nc2cccc(Cl)c2c1=O (stereo in doubt; 25)	3.5
C[C@H](Nc1nc(N)nc(N)c1C#N)c1nc2c(F)ccc(Cl)c2c(=O)n1-c1cccnc1	2.8

Test system: not listed separately
Experiment: Volume of distribution at steady state in rat at 1 mg/kg, iv
Format: ADME, organism-based
Conditions: in vivo, read-out: Vdss
In short: (§2)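 Rats and dog received 1 mg/kg intravenously, formulated in 12% w/v Captisol in water. Volume of distribution was taken at steady state from the iv plasma profile. Three animals per dosing route.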

Structure (SMILES)	Vd [L/kg]
C[C@H](Nc1nc(N)nc(N)c1C#N)c1nc2cccc(Cl)c2c(=O)n1-c1cccnc1	1.9
C[C@H](Nc1nc(N)nc(N)c1C#N)c1nc2c(F)ccc(Cl)c2c(=O)n1-c1cccnc1	3.2

Target: PI3-kinase p110-alpha/p85-alpha (Homo sapiens, UniProt P42336)
Sequence (P27986 whole entry): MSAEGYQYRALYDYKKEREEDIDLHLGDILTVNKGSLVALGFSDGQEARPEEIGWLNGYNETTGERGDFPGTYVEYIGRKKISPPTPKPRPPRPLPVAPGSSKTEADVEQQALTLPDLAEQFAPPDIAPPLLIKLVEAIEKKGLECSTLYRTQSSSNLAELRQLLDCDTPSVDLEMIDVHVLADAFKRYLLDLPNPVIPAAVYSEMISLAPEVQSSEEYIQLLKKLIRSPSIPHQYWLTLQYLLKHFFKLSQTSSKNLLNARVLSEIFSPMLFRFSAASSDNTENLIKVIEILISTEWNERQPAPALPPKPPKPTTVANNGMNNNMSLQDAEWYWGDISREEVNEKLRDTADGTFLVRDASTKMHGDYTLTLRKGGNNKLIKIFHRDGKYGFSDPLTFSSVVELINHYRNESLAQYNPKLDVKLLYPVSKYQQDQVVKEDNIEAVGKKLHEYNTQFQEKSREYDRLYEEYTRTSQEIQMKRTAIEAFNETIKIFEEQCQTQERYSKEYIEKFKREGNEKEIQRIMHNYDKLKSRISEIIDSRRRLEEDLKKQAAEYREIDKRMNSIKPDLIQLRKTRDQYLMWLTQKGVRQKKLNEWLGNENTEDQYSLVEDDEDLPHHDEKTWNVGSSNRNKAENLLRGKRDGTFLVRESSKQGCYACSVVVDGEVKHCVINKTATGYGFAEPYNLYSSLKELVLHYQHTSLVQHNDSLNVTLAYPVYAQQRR
Sequence (P42336 whole entry): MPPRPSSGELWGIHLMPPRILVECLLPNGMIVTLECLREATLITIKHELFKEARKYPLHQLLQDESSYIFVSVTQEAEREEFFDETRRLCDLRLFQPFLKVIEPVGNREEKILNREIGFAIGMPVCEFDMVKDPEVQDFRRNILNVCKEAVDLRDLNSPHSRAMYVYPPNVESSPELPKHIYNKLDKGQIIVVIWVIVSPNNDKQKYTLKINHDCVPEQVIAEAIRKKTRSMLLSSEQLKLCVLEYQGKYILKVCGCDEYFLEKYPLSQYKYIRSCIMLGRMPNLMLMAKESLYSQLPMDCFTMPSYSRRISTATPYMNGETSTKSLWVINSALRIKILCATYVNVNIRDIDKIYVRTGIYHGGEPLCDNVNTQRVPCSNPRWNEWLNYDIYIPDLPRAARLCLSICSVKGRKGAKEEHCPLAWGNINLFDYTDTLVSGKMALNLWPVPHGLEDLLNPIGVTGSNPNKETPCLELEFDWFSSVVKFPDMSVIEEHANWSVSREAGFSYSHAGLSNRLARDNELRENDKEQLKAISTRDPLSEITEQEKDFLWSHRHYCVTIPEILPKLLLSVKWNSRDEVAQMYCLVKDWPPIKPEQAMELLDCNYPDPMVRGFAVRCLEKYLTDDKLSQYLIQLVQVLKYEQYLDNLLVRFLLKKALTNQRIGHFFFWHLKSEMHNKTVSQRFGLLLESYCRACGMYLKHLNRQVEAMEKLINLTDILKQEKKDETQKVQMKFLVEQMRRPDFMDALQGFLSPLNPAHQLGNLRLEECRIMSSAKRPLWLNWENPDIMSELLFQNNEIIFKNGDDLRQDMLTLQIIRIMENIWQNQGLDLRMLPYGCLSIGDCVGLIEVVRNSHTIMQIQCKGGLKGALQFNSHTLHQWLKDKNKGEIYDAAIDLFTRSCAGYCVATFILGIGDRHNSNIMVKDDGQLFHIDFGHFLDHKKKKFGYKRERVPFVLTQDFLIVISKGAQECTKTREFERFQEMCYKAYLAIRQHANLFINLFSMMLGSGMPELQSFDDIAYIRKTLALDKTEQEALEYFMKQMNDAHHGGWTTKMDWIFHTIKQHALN
Experiment: Inhibition of human full length PI3K p110alpha/p85alpha using […] as substrate measured after 30 mins by TR-FRET assay
Format: protein-complex assay
Conditions: not given

Structure (SMILES)	IC50 [nM]
C[C@H](Nc1nc(N)nc(N)c1C#N)c1nc2cccc(Cl)c2c(=O)n1-c1cccnc1	1030
Cc1ccncc1-n1c([C@H](C)Nc2nc(N)nc(N)c2C#N)nc2cccc(Cl)c2c1=O (stereo in doubt; 25)	880
C[C@H](Nc1nc(N)nc(N)c1C#N)c1nc2c(F)ccc(Cl)c2c(=O)n1-c1cccnc1	770
C[C@H](Nc1nc(N)nc(N)c1C#N)c1nc2cccc(Cl)c2c(=O)n1-c1ccccc1	240

Test system: not listed separately
Experiment: Volume of distribution at steady state in cynomolgus monkey at 1 mg/kg, iv
Format: ADME, organism-based, Macaca fascicularis
Conditions: in vivo, read-out: Vdss

Structure (SMILES)	Vd [L/kg]
C[C@H](Nc1nc(N)nc(N)c1C#N)c1nc2cccc(Cl)c2c(=O)n1-c1cccnc1	0.5

Test system: not listed separately
Experiment: Half life in rat at 1 mg/kg, iv
Format: ADME, organism-based
Conditions: in vivo

Structure (SMILES)	half-life [h]
C[C@H](Nc1nc(N)nc(N)c1C#N)c1nc2cccc(Cl)c2c(=O)n1-c1cccnc1	2.5

Target: Phosphatidylinositol 4,5-bisphosphate 3-kinase catalytic subunit gamma isoform (Homo sapiens, UniProt P48736)
Sequence (P48736 whole entry, canonical isoform): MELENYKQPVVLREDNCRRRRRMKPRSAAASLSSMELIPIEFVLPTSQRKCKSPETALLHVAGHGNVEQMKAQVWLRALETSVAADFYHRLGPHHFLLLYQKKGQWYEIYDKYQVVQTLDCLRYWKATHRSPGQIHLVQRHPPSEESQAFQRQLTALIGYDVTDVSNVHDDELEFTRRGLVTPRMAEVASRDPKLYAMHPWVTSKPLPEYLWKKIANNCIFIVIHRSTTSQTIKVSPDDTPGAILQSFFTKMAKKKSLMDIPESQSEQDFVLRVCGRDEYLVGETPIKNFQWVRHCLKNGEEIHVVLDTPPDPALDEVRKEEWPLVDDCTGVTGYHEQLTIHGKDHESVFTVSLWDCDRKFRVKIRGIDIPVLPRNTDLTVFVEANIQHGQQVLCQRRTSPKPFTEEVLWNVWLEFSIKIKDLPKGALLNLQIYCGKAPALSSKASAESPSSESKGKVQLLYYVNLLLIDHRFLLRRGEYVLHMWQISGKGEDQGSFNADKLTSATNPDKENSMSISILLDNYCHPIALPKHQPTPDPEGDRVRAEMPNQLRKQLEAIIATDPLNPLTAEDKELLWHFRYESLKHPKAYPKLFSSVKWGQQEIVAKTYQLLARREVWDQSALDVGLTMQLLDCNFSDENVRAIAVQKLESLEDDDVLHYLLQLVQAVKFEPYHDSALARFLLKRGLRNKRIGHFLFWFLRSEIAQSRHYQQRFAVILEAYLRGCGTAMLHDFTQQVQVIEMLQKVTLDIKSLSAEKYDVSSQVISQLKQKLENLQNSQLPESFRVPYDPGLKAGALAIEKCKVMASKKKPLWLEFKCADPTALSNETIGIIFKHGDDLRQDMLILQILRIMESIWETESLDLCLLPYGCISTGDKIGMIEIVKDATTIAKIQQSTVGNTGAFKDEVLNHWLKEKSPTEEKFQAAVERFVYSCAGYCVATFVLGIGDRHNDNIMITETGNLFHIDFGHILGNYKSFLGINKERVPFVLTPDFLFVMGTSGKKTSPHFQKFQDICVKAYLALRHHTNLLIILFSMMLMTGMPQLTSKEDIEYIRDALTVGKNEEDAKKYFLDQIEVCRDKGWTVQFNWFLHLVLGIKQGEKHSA
Experiment: Inhibition of human full length PI3K p110gamma using […] as substrate measured after 30 mins by TR-FRET assay
Conditions: not given

Structure (SMILES)	IC50 [nM]
C[C@H](Nc1nc(N)nc(N)c1C#N)c1nc2cccc(Cl)c2c(=O)n1-c1cccnc1	72
Cc1ccncc1-n1c([C@H](C)Nc2nc(N)nc(N)c2C#N)nc2cccc(Cl)c2c1=O (stereo in doubt; 25)	70
C[C@H](Nc1nc(N)nc(N)c1C#N)c1nc2c(F)ccc(Cl)c2c(=O)n1-c1cccnc1	51

Test system: not listed separately
Experiment: Chemical stability of the compound at pH 2 phosphate buffer assessed as time required for 50% hydrolytic degradation at 100 ug/ml and 40 degreeC by UPLC-UV analysis
Format: physicochemical
Conditions: dose 100 µg/ml, read-out: Time (converted)
In short: as §1

Structure (SMILES)	half-life at 100 ug/ml [h]
C[C@H](Nc1nc(N)nc(N)c1C#N)c1nc2cccc(Cl)c2c(=O)n1-c1cccnc1	2.7
Cc1ccncc1-n1c([C@H](C)Nc2nc(N)nc(N)c2C#N)nc2cccc(Cl)c2c1=O (stereo in doubt; 25)	23
C[C@H](Nc1nc(N)nc(N)c1C#N)c1nc2c(F)ccc(Cl)c2c(=O)n1-c1cccnc1	19
C[C@H](Nc1nc(N)nc(N)c1C#N)c1nc2cccc(F)c2c(=O)n1-c1cc(F)cc(F)c1	34
C[C@H](Nc1nc(N)nc(N)c1C#N)c1nc2cccc(Cl)c2c(=O)n1-c1ccccc1	358

Test system: not listed separately
Experiment: Chemical stability of the compound under aqueous acidic condition
Format: physicochemical
Conditions: buffer
In short: as §1

Structure (SMILES)	Stabilty
C[C@H](Nc1nc(N)nc(N)c1C#N)c1nc2cccc(F)c2c(=O)n1-c1cc(F)cc(F)c1	Stable
C[C@H](Nc1nc(N)nc(N)c1C#N)c1nc2cccc(Cl)c2c(=O)n1-c1ccccc1	Stable

Test system: not listed separately
Experiment: Clearance in rat at 1 mg/kg, iv
Format: ADME, organism-based
Conditions: in vivo

Structure (SMILES)	clearance [mL/min/kg]
C[C@H](Nc1nc(N)nc(N)c1C#N)c1nc2cccc(Cl)c2c(=O)n1-c1cccnc1	25
C[C@H](Nc1nc(N)nc(N)c1C#N)c1nc2c(F)ccc(Cl)c2c(=O)n1-c1cccnc1	26.7

Test system: not listed separately
Experiment: Clearance in cynomolgus monkey at 1 mg/kg, iv
Format: ADME, organism-based, Macaca fascicularis
Conditions: in vivo

Structure (SMILES)	clearance [mL/min/kg]
C[C@H](Nc1nc(N)nc(N)c1C#N)c1nc2cccc(Cl)c2c(=O)n1-c1cccnc1	1.67

Target: PI3K p110 beta/p85 alpha (Homo sapiens, UniProt P42338)
Sequence (P27986 whole entry): as the sequence (P27986 whole entry) above
Sequence (P42338 whole entry): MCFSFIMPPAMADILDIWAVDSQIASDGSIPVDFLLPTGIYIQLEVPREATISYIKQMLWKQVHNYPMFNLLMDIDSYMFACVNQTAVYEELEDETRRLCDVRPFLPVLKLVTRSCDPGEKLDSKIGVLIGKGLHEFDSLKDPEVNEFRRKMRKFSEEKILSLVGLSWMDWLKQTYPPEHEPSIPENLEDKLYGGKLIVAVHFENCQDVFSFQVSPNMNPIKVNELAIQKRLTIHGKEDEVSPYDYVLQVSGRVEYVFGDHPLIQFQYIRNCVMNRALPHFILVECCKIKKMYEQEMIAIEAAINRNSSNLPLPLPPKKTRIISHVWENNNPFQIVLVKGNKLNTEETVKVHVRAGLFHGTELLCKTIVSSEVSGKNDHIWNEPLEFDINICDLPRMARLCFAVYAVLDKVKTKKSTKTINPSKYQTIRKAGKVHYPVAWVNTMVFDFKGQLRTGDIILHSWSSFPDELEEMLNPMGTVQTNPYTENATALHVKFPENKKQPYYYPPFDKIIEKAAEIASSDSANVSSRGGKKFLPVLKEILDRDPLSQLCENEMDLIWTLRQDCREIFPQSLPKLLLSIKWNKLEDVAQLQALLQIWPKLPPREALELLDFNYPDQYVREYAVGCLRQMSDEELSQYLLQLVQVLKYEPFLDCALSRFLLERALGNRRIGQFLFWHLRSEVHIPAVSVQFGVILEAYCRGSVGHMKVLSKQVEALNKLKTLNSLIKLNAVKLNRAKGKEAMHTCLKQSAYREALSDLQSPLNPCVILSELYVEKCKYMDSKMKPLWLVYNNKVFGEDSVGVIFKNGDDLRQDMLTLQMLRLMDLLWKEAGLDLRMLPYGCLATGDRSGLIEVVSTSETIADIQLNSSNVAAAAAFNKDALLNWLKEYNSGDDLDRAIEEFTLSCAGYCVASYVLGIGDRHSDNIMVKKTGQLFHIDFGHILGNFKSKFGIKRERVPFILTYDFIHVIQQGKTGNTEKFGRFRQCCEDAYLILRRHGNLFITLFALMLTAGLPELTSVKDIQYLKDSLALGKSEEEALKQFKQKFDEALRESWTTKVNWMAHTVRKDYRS
Experiment: Inhibition of recombinant human full-length N-terminal His-tagged PI3K p110beta/p85alpha using […] as substrate measured after 30 mins by TR-FRET assay
Format: protein-complex assay
Conditions: not given

Structure (SMILES)	IC50 [nM]
C[C@H](Nc1nc(N)nc(N)c1C#N)c1nc2cccc(Cl)c2c(=O)n1-c1cccnc1	100
Cc1ccncc1-n1c([C@H](C)Nc2nc(N)nc(N)c2C#N)nc2cccc(Cl)c2c1=O (stereo in doubt; 25)	21
C[C@H](Nc1nc(N)nc(N)c1C#N)c1nc2c(F)ccc(Cl)c2c(=O)n1-c1cccnc1	46
C[C@H](Nc1nc(N)nc(N)c1C#N)c1nc2cccc(Cl)c2c(=O)n1-c1ccccc1	9.4

Test system: not listed separately
Experiment: Clearance in dog at 1 mg/kg, iv
Format: ADME, organism-based, Canis lupus familiaris
Conditions: in vivo

Structure (SMILES)	clearance [mL/min/kg]
C[C@H](Nc1nc(N)nc(N)c1C#N)c1nc2cccc(Cl)c2c(=O)n1-c1cccnc1	3.33
C[C@H](Nc1nc(N)nc(N)c1C#N)c1nc2c(F)ccc(Cl)c2c(=O)n1-c1cccnc1	3.5

Test system: not listed separately
Experiment: Selectivity index, ratio of IC50 for inhibition of recombinant human full-length N-terminal His-tagged PI3K p110beta/p85alpha to IC50 for inhibition of human full length PI3K p110delta/p85alpha
Conditions: not given

Structure (SMILES)	Ratio IC50
C[C@H](Nc1nc(N)nc(N)c1C#N)c1nc2cccc(Cl)c2c(=O)n1-c1cccnc1	160
C[C@H](Nc1nc(N)nc(N)c1C#N)c1nc2cccc(F)c2c(=O)n1-c1cc(F)cc(F)c1	650
C[C@H](Nc1nc(N)nc(N)c1C#N)c1nc2cccc(Cl)c2c(=O)n1-c1ccccc1	80

Test system: not listed separately
Experiment: Half life in dog at 1 mg/kg, iv
Format: ADME, organism-based, Canis lupus familiaris
Conditions: in vivo

Structure (SMILES)	half-life [h]
C[C@H](Nc1nc(N)nc(N)c1C#N)c1nc2cccc(Cl)c2c(=O)n1-c1cccnc1	5.6

Target: T1, Phosphatidylinositol 4,5-bisphosphate 3-kinase catalytic subunit delta isoform (Homo sapiens, UniProt O00329)
T1 sequence (O00329 whole entry): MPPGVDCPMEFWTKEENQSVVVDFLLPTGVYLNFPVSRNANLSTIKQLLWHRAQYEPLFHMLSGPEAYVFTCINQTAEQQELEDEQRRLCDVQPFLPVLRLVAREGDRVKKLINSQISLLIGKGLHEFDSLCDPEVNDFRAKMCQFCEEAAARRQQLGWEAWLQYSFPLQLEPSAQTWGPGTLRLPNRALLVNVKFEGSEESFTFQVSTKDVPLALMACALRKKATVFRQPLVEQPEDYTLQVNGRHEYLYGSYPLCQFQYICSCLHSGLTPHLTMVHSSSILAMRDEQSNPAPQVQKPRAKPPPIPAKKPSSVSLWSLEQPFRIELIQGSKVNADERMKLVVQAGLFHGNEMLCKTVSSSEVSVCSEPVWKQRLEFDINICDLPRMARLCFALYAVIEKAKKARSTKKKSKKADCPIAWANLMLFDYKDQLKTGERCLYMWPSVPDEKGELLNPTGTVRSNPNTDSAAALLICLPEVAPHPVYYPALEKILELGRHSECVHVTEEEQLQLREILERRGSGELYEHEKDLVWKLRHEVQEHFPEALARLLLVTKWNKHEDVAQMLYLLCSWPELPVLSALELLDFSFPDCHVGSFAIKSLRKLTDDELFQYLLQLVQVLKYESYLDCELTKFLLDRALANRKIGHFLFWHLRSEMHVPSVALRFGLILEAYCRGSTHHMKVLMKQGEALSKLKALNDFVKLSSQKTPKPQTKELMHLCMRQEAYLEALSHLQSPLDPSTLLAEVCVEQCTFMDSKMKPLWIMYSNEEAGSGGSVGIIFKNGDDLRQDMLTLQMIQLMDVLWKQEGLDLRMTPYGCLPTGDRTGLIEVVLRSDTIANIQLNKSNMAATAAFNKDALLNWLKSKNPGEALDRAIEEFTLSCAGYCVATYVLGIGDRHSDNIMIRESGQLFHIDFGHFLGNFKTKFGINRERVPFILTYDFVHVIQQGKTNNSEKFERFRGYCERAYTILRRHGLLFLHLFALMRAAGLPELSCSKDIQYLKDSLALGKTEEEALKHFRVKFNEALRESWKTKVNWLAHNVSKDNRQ
Experiment: Inhibition of PI3Kdelta in human whole blood assessed as reduction in anti-FCepsilonR1 mAb-stimulated basophil activation preincubated for 60 mins followed by anti-FCepsilonR1 mAb stimulation and measured after 25 mins by flow cytometry analysis
Format: tissue-based
Conditions: not given

Structure (SMILES)	EC50 [nM]
C[C@H](Nc1nc(N)nc(N)c1C#N)c1nc2cccc(Cl)c2c(=O)n1-c1cccnc1	0.9
C[C@H](Nc1nc(N)nc(N)c1C#N)c1nc2c(F)ccc(Cl)c2c(=O)n1-c1cccnc1	0.5
C[C@H](Nc1nc(N)nc(N)c1C#N)c1nc2cccc(Cl)c2c(=O)n1-c1ccccc1	0.3

Test system: not listed separately
Experiment: Chemical stability assessed as time taken for hydrolytic degradation at pH 2
Format: physicochemical
Conditions: buffer
In short: as §1

Structure (SMILES)	Time [h]
Cc1ccncc1-n1c([C@H](C)Nc2nc(N)nc(N)c2C#N)nc2cccc(Cl)c2c1=O (stereo in doubt; 25)	> 3

Test system: not listed separately
Experiment: Selectivity index, ratio of IC50 for inhibition of human full length PI3K p110gamma to IC50 for inhibition of human full length PI3K p110delta/p85alpha
Conditions: not given

Structure (SMILES)	Ratio IC50
C[C@H](Nc1nc(N)nc(N)c1C#N)c1nc2cccc(Cl)c2c(=O)n1-c1cccnc1	120
C[C@H](Nc1nc(N)nc(N)c1C#N)c1nc2cccc(F)c2c(=O)n1-c1cc(F)cc(F)c1	180
C[C@H](Nc1nc(N)nc(N)c1C#N)c1nc2cccc(Cl)c2c(=O)n1-c1ccccc1	60

Test system: not listed separately
Experiment: Half life of the compound
Format: physicochemical
Conditions: not given

Structure (SMILES)	half-life [h]
C[C@H](Nc1nc(N)nc(N)c1C#N)c1nc2cccc(F)c2c(=O)n1-c1cc(F)cc(F)c1	34
C[C@H](Nc1nc(N)nc(N)c1C#N)c1nc2cccc(Cl)c2c(=O)n1-c1ccccc1	358

Test system: not listed separately
Experiment: Oral bioavailability in rat at 5 mg/kg
Format: ADME, organism-based
Conditions: in vivo

Structure (SMILES)	bioavailability [%]
C[C@H](Nc1nc(N)nc(N)c1C#N)c1nc2cccc(Cl)c2c(=O)n1-c1cccnc1	42
C[C@H](Nc1nc(N)nc(N)c1C#N)c1nc2c(F)ccc(Cl)c2c(=O)n1-c1cccnc1	24

Test system: not listed separately
Experiment: Volume of distribution at steady state in dog at 1 mg/kg, iv
Format: ADME, organism-based, Canis lupus familiaris
Conditions: in vivo, read-out: Vdss
In short: as §2

Structure (SMILES)	Vd [L/kg]
C[C@H](Nc1nc(N)nc(N)c1C#N)c1nc2cccc(Cl)c2c(=O)n1-c1cccnc1	0.9
C[C@H](Nc1nc(N)nc(N)c1C#N)c1nc2c(F)ccc(Cl)c2c(=O)n1-c1cccnc1	0.51

Test system: not listed separately
Experiment: Drug degradation assessed as acid-mediated compound hydrolysis at 40 degreeC measured at 3 hrs
Format: physicochemical
Conditions: read-out: Drug degradation
In short: as §1

Structure (SMILES)	degraded at 3 h [%]
C[C@H](Nc1nc(N)nc(N)c1C#N)c1nc2c(F)ccc(Cl)c2c(=O)n1-c1cccnc1	10

Test system: not listed separately
Experiment: Half life in cynomolgus monkey at 1 mg/kg, iv
Format: ADME, organism-based, Macaca fascicularis
Conditions: in vivo

Structure (SMILES)	half-life [h]
C[C@H](Nc1nc(N)nc(N)c1C#N)c1nc2cccc(Cl)c2c(=O)n1-c1cccnc1	4.9
